Laboratory results reported in PMC10896134 (Pharmaceutical Biology, 2024).

Experiments:
[1] = system: MCF-7; experiment: Antiproliferation assay; format: cell-based; conditions: Homo sapiens, MCF7, 24 h, read-out: IC50 = mean ± SD, MCF-7
How it was run: (§1)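 Cell lines were grown at 37 °C under 5% CO2 in their own media: A549 in DMEM/F12, H446 in RPMI 1640, and HeLa, MCF-7, L02 and BEAS-2B in high-glucose DMEM with L-glutamine, with 10% FBS and penicillin/streptomycin. Cells were seeded in 96-well plates and exposed to test compounds or reference agents at 37 °C for 24 h. CCK-8 was added for 2 h and absorbance read at 450 nm.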

[2] = system: L02; experiment: Antiproliferation assay; format: cell-based; conditions: Homo sapiens, L02, 24 h, read-out: IC50 = mean ± SD, L02
How it was run: as §1

[3] = system: A549; experiment: Antiproliferation assay; format: cell-based; conditions: Homo sapiens, A549, 24 h, read-out: IC50 = mean ± SD, A549
How it was run: as §1

[4] = system: BEAS-2B; experiment: Antiproliferation assay; format: cell-based; conditions: Homo sapiens, 24 h, read-out: IC50 = mean ± SD, BEAS-2B
How it was run: as §1

[5] = system: H446; experiment: Antiproliferation assay; format: cell-based; conditions: Homo sapiens, NCI-H446, 24 h, read-out: IC50 = mean ± SD, H446
How it was run: as §1

[6] = system: Hela; experiment: Antiproliferation assay; format: cell-based; conditions: Homo sapiens, 24 h, read-out: IC50 = mean ± SD, Hela
How it was run: as §1

[7] = system: PI3K/Akt pathway in A549 cells; experiment: Western blot of PI3K/Akt signalling pathway proteins; format: cell-based, human; conditions: A549, 1.0 µM, 24 h
How it was run: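 A549 cells were treated 24 h with test compound (0.1, 0.5, 1.0 or 2.0 µM), LY294002 (1.0 µM) or a reference agent (1.0 µM). Lysates were heat-denatured in non-reducing sample buffer and quantified by Bradford assay. 20 µg protein ran on 10% SDS-PAGE, transferred to PVDF and probed for PI3K, pPI3K, Akt and pAkt with GAPDH as loading control. Detection was by ECL with densitometry.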

SMILES	IC50 [1] [µM]	IC50 [2] [µM]	IC50 [3] [µM]	IC50 [4] [µM]	IC50 [5] [µM]	IC50 [6] [µM]	pPI3K/PI3K and pAkt/Akt ratio [7]
COc1cc([C@@H]2c3cc4c(cc3[C@H](OC(=O)CCCc3ccc(NS(=O)(=O)c5ccccc5)cc3)[C@H]3COC(=O)[C@H]23)OCO4)cc(OC)c1OC [Compound E1, (5R,5aR,8aR,9R)-8-oxo-9-(3,4,5-trimethoxyphenyl)-5,5a,6,8,8a,9-hexahydrofuro [3′,4′:6,7]naphtho[2,3-d][1,3]dioxol-5-yl 4-(4-(phenylsulfonamido)phenyl)butanoate]	25 ± 1.11	> 100	2.73 ± 0.36	83.6 ± 1.85	22.9 ± 1.33	> 100	
CCCc1ccc(S(=O)(=O)Nc2ccc(CCCC(=O)O[C@H]3c4cc5c(cc4[C@@H](c4cc(OC)c(OC)c(OC)c4)[C@H]4C(=O)OC[C@@H]43)OCO5)cc2)cc1 [Compound E3, (5R,5aR,8aR,9R)-8-oxo-9-(3,4,5-trimethoxyphenyl)-5,5a,6,8,8a,9-hexahydrofuro [3′,4′:6,7]naphtho[2,3-d][1,3]dioxol-5-yl4-(4-((4-propylphenyl)sulfonamido)phenyl)butanoate]	18.7 ± 0.95	> 100	17.8 ± 1.11	73.6 ± 1.35	11 ± 0.47	39.2 ± 0.56	
COc1cc([C@@H]2c3cc4c(cc3[C@H](OC(=O)CCCc3ccc(NS(=O)(=O)c5ccc(Br)cc5)cc3)[C@H]3COC(=O)[C@H]23)OCO4)cc(OC)c1OC [Compound E4, (5R,5aR,8aR,9R)-8-oxo-9-(3,4,5-trimethoxyphenyl)-5,5a,6,8,8a,9-hexahydrofuro [3′,4′:6,7]naphtho[2,3-d][1,3]dioxol-5-yl4-(4-((4-bromophenyl)sulfonamido)phenyl)butanoate]	70.91 ± 0.47	> 100	2.57 ± 0.98	> 100	17.4 ± 0.95	18.4 ± 0.22	
COc1cc([C@@H]2c3cc4c(cc3[C@H](OC(=O)CCCc3ccc(NS(=O)(=O)c5cccc(F)c5)cc3)[C@H]3COC(=O)[C@H]23)OCO4)cc(OC)c1OC [Compound E6, (5R,5aR,8aR,9R)-8-oxo-9-(3,4,5-trimethoxyphenyl)-5,5a,6,8,8a,9-hexahydrofuro [3′,4′:6,7]naphtho[2,3-d][1,3]dioxol-5-yl4-(4-((3-fluorophenyl)sulfonamido)phenyl)butanoate]	25.9 ± 1.34	> 100	1.08 ± 0.32	94.3 ± 2.66	6.07 ± 0.25	12.7 ± 0.69	
COc1cc([C@@H]2c3cc4c(cc3[C@H](OC(=O)CCCc3ccc(NS(=O)(=O)c5ccccc5F)cc3)[C@H]3COC(=O)[C@H]23)OCO4)cc(OC)c1OC [Compound E7, (5R,5aR,8aR,9R)-8-oxo-9-(3,4,5-trimethoxyphenyl)-5,5a,6,8,8a,9-hexahydrofuro [3′,4′:6,7]naphtho[2,3-d][1,3]dioxol-5-yl4-(4-((2-fluorophenyl)sulfonamido)phenyl)butanoate]	18.9 ± 0.81	> 100	20.2 ± 0.79	> 100	> 100	13.6 ± 0.71	
COc1cc([C@@H]2c3cc4c(cc3[C@H](OC(=O)CCCc3ccc(NS(=O)(=O)c5ccc(C(F)(F)F)cc5)cc3)[C@H]3COC(=O)[C@H]23)OCO4)cc(OC)c1OC [Compound E8, (5R,5aR,8aR,9R)-8-oxo-9-(3,4,5-trimethoxyphenyl)-5,5a,6,8,8a,9-hexahydrofuro [3′,4′:6,7]naphtho[2,3-d][1,3]dioxol-5-yl4-(4-((4-(trifluoromethyl)phenyl)sulfonamido)phenyl)butanoate]	21.2 ± 0.52	> 100	19.5 ± 1.09	> 100	29.18 ± 0.29	51.8 ± 1.27	
COc1cc([C@@H]2c3cc4c(cc3[C@H](OC(=O)CCCc3ccc(NS(=O)(=O)c5ccc(F)cc5F)cc3)[C@H]3COC(=O)[C@H]23)OCO4)cc(OC)c1OC [Compound E9, (5R,5aR,8aR,9R)-8-oxo-9-(3,4,5-trimethoxyphenyl)-5,5a,6,8,8a,9-hexahydrofuro [3′,4′:6,7]naphtho[2,3-d][1,3]dioxol-5-yl4-(4-((2,4-difluorophenyl)sulfonamido)phenyl)butanoate]	4.97 ± 0.53	> 100	0.55 ± 0.17	99.3 ± 3.53	9.27 ± 0.74	62 ± 1.58	
COc1cc([C@@H]2c3cc4c(cc3[C@H](OC(=O)CCCc3ccc(NS(=O)(=O)c5c(F)cccc5F)cc3)[C@H]3COC(=O)[C@H]23)OCO4)cc(OC)c1OC [Compound E10, (5R,5aR,8aR,9R)-8-oxo-9-(3,4,5-trimethoxyphenyl)-5,5a,6,8,8a,9-hexahydrofuro [3′,4′:6,7]naphtho[2,3-d][1,3]dioxol-5-yl4-(4-((2,6-difluorophenyl)sulfonamido)phenyl)butanoate]	8.4 ± 0.79	> 100	0.95 ± 0.22	> 100	7.28 ± 0.96	27.5 ± 2.54	
COc1cc([C@@H]2c3cc4c(cc3[C@H](OC(=O)CCCc3ccc(NS(=O)(=O)c5ccccc5[N+](=O)[O-])cc3)[C@H]3COC(=O)[C@H]23)OCO4)cc(OC)c1OC [Compound E11, (5R,5aR,8aR,9R)-8-oxo-9-(3,4,5-trimethoxyphenyl)-5,5a,6,8,8a,9-hexahydrofuro [3′,4′:6,7]naphtho[2,3-d][1,3]dioxol-5-yl4-(4-((2-nitrophenyl)sulfonamido)phenyl)butanoate]	8.07 ± 0.63	> 100	27.8 ± 1.51	> 100	10.5 ± 2.08	46.7 ± 2.04	
COc1cc([C@@H]2c3cc4c(cc3[C@H](OC(=O)CCCc3ccc(NS(=O)(=O)c5ccc(C)cc5)cc3)[C@H]3COC(=O)[C@H]23)OCO4)cc(OC)c1OC [Compound E12, (5R,5aR,8aR,9R)-8-oxo-9-(3,4,5-trimethoxyphenyl)-5,5a,6,8,8a,9-hexahydrofuro [3′,4′:6,7]naphtho[2,3-d][1,3]dioxol-5-yl4-(4-((4-methylphenyl)sulfonamido)phenyl)butanoate]	36.8 ± 0.56	> 100	27 ± 1.33	79.3 ± 1.07	27.2 ± 2.06	36.1 ± 1.49	
COc1cc([C@@H]2c3cc4c(cc3[C@H](OC(=O)CCCc3ccc(NS(=O)(=O)c5cccc([N+](=O)[O-])c5)cc3)[C@H]3COC(=O)[C@H]23)OCO4)cc(OC)c1OC [Compound E13, (5R,5aR,8aR,9R)-8-oxo-9-(3,4,5-trimethoxyphenyl)-5,5a,6,8,8a,9-hexahydrofuro [3′,4′:6,7]naphtho[2,3-d][1,3]dioxol-5-yl4-(4-((3-nitrophenyl)sulfonamido)phenyl)butanoate]	42 ± 1.35	48.1 ± 1.09	4.94 ± 0.42	> 100	9.92 ± 0.92	51.3 ± 1.15	
COc1cc([C@@H]2c3cc4c(cc3[C@H](OC(=O)CCCc3ccc(NS(=O)(=O)c5ccc([N+](=O)[O-])cc5)cc3)[C@H]3COC(=O)[C@H]23)OCO4)cc(OC)c1OC [Compound E14, (5R,5aR,8aR,9R)-8-oxo-9-(3,4,5-trimethoxyphenyl)-5,5a,6,8,8a,9-hexahydrofuro [3′,4′:6,7]naphtho[2,3-d][1,3]dioxol-5-yl4-(4-((4-nitrophenyl)sulfonamido)phenyl)butanoate]	59.9 ± 1.71	> 100	11 ± 2.51	> 100	29.4 ± 2.54	26.8 ± 0.63	
COc1cc([C@@H]2c3cc4c(cc3[C@H](OC(=O)CCCc3ccc(NS(=O)(=O)c5cc([N+](=O)[O-])ccc5C)cc3)[C@H]3COC(=O)[C@H]23)OCO4)cc(OC)c1OC [Compound E15, (5R,5aR,8aR,9R)-8-oxo-9-(3,4,5-trimethoxyphenyl)-5,5a,6,8,8a,9-hexahydrofuro [3′,4′:6,7]naphtho[2,3-d][1,3]dioxol-5-yl4-(4-((2-methyl-5-nitrophenyl)sulfonamido)phenyl)butanoate]	59.25 ± 0.42	> 100	7.34 ± 1.32	97.3 ± 1.41	36.6 ± 1.59	16.9 ± 1.01	
O=c1cc(N2CCOCC2)oc2c(-c3ccccc3)cccc12 [LY294002, reference compound]							notable reduction
COc1cc([C@@H]2c3cc4c(cc3[C@H](O)[C@H]3COC(=O)[C@H]23)OCO4)cc(OC)c1OC [PPT, Podophyllotoxin, reference compound]	11.7 ± 0.45	9.42 ± 0.74	14.7 ± 1.14	8.91 ± 0.72	3.69 ± 0.38	15.3 ± 0.58	
